Experimental data from ChEMBL document CHEMBL4325899, “Synthesis and photocytotoxic activity of [1,2,3]triazolo[4,5-h][1,6]naphthyridines and [1,3]oxazolo[5,4-h][1,6]naphthyridines” (Eur J Med Chem, 2019).
The source made the active and inactive calls. The rule behind the calls is not given here.

Legend:
MCF7 [1] = experiment: Induction of mitochondrial dysfunction in human MCF7 cells assessed as mitochondria fusion at 400 nM after 6 hrs in presence of UV irradiation by Mitotracker Orange CMTM-ROS staining-based confocal microscopic analysis; assay type: functional, cell-based
Outline: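 MCF7 cells (4x10^5) on glass slides for 24 h. Live-labelled with MitoTracker Orange CMTM-ROS (150 nM) for 45 min in phenol red- and serum-free medium. Compound then added and cells irradiated at 365 nm (1.5 J/cm2). Fixed in 2% PFA and nuclei counterstained. Mitochondrial network morphology imaged by confocal microscopy (ex 543, em 560–620 nm) 6 h post-treatment, with untreated, irradiated and non-irradiated controls.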

MCF7 [2] = experiment: Induction of ROS generation in human MCF7 cells at 0.4 uM preincubated for 30 mins followed by irradiation at 1.5 J/cm2 for 2 hrs by H2DCFDA probe-based fluorescence assay (reference value: 100%); assay type: functional
Outline: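 MCF7 cells (3x10^4/well) seeded 24 h ahead to 80–90% confluence. Compound given for 30 min in phenol red- and serum-free medium. H2DCFDA (10 µM) added 15 min before irradiation at ~365 nm, 1.5 J/cm2. Fluorescence read 2 h after light (ex 485, em 535 nm) as % of untreated irradiated controls. Non-irradiated plates run alongside; three independent experiments.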

MCF7 [3] = experiment: Induction of lysosomal activation in human MCF7 cells at 400 nM after 6 hrs under UV-irradiation by Lysotracker Green DND 26 staining-based confocal microscopic analysis; assay type: functional, cell-based
Outline: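 MCF7 cells (4x10^5) on glass slides for 24 h. Medium replaced with phenol red- and serum-free medium containing LysoTracker Green DND-26 (175 nM) for 45 min. Compound then added and cells irradiated at 365 nm (1.5 J/cm2). Cells then PBS-washed, fixed in 2% PFA and mounted. Acidic compartments imaged by confocal microscopy (ex 488, em 500–530 nm) against non-irradiated and untreated controls.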

[4] = tested on: Human immunodeficiency virus 1; experiment: Antiviral activity against HIV1 3B infected in human MT4 cells assessed as decrease in viral replication by p24 ELISA; assay type: functional; conditions: Human immunodeficiency virus 1, 3B, read-out: CIC95
MCF-10A = experiment: Phototoxicity against human MCF10A cells preincubated for 5 mins followed by compound washout and subsequent UV irradiation at 1.5 J/cm2 for 5 mins measured after 72 hrs by MTT assay; assay type: cell-based; conditions: light or radiation study
Outline: (§1)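 Compounds were diluted in DMSO (0.5% final), applied in triplicate for 5 min, then washed out with PBS. After medium removal, cells were irradiated on ice for 5 min at 365 nm (1.5 J/cm²) and then kept 72 h at 37 °C. Viability was read by MTT at 540 nm and expressed relative to 0.5% DMSO controls given the same treatment. EC50 is the concentration killing 50%, as the mean ± SD of at least three experiments.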

HT-29 [5] = experiment: Phototoxicity index, ratio of CC50 for human HT-29 cells to EC50 for human HT-29 cells under UV irradiation at 1.5 J/cm2
[6] = Dark toxicity against human A375 cells preincubated for 5 mins followed by compound washout and measured after 72 hrs by MTT assay; assay type: cell-based, A-375
Outline: (§2)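 Cells were plated and allowed to attach overnight. Compounds were diluted in DMSO (0.5% final), with each concentration in triplicate, and applied for 5 min. Cells were then washed in PBS and given fresh medium. Without irradiation, cells were held 72 h at up to 50 μM. MTT (5 mg/mL stock) was added for 4 h, crystals were dissolved in SDS/HCl overnight, and absorbance was read at 540 nm. CC50 is the concentration killing 50% of cells, taken as the mean of at least three experiments.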

[7] = Dark toxicity against human MCF7 cells preincubated for 5 mins followed by compound washout and measured after 72 hrs by MTT assay; assay type: cell-based; outline: as §2
MCF7 [8] = experiment: Phototoxicity index, ratio of CC50 for human MCF7 cells to EC50 for human MCF7 cells under UV irradiation at 1.5 J/cm2
[9] = Selectivity index, ratio of EC50 for human MCF10A cells under UV irradiation at 1.5 J/cm2 to EC50 for human MCF7 cells under UV irradiation at 1.5 J/cm2; assay type: toxicity; conditions: MCF10A cells versus MCF7 cells, read-out: Ratio EC50
Outline: (§3)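 SI is the EC50 under irradiation in non-tumor MCF10A cells divided by the EC50 under irradiation in the tumor line. Both were MTT read-outs 72 h after 1.5 J/cm² at 365 nm.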

A-375 [10] = experiment: Phototoxicity index, ratio of CC50 for human A375 cells to EC50 for human A375 cells under UV irradiation at 1.5 J/cm2
[11] = Solubility of the compound in DMSO; assay type: physicochemical
MCF7 [12] = experiment: Phototoxicity against human MCF7 cells preincubated for 5 mins followed by compound washout and subsequent UV irradiation at 1.5 J/cm2 for 5 mins measured after 72 hrs by MTT assay; assay type: functional, cell-based; conditions: MCF7, light or radiation study; outline: as §1
[13] = Dark toxicity against human HT-29 cells preincubated for 5 mins followed by compound washout and measured after 72 hrs by MTT assay; assay type: cell-based; outline: as §2
[14] = Selectivity index, ratio of EC50 for human MCF10A cells under UV irradiation at 1.5 J/cm2 to EC50 for human A375 cells under UV irradiation at 1.5 J/cm2; assay type: toxicity; conditions: MCF10A cells versus A375 cells, read-out: Ratio EC50; outline: as §3
[15] = Phototoxicity index, ratio of CC50 for human MCF10A cells to EC50 for human MCF10A cells under UV irradiation at 1.5 J/cm2; assay type: cell-based, MCF-10A; conditions: read-out: Ratio CC50/EC50
HT-29 [16] = experiment: Phototoxicity against human HT-29 cells preincubated for 5 mins followed by compound washout and subsequent UV irradiation at 1.5 J/cm2 for 5 mins measured after 72 hrs by MTT assay; assay type: functional, cell-based; conditions: HT-29, light or radiation study; outline: as §1
[17] = Selectivity index, ratio of EC50 for human MCF10A cells under UV irradiation at 1.5 J/cm2 to EC50 for human HT-29 cells under UV irradiation at 1.5 J/cm2; assay type: toxicity; conditions: MCF10A cells versus HT-29 cells, read-out: Ratio EC50; outline: as §3
A-375 [18] = experiment: Phototoxicity against human A375 cells preincubated for 5 mins followed by compound washout and subsequent UV irradiation at 1.5 J/cm2 for 5 mins measured after 72 hrs by MTT assay; assay type: functional, cell-based; conditions: A-375, light or radiation study; outline: as §1
[19] = Dark toxicity against human MCF10A cells preincubated for 5 mins followed by compound washout and measured after 72 hrs by MTT assay; assay type: cell-based, MCF-10A; outline: as §2
MCF7 [20] = experiment: Induction of ROS generation in human MCF7 cells at 2 uM preincubated for 30 mins followed by irradiation at 1.5 J/cm2 for 2 hrs by H2DCFDA probe-based fluorescence assay; assay type: functional, cell-based
Outline: (§4)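 MCF7 cells (3x10⁴) were plated 24 h ahead to reach 80–90% confluence. Compounds were applied for 30 min in phenol-red-free, serum-free medium, and H2DCFDA (10 µM) was added 15 min before irradiation (1.5 J/cm², ~365 nm) or no irradiation. DCF fluorescence (485/535 nm) was read 2 h after light and expressed relative to untreated controls (100%). PMA (400 nM) served as positive control; three independent experiments.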

[21] = Photogeneration of oxygen in aqueous acetonitrile/water solution at 2.3 x 10^-5M measured after 1 hr under 150W irradiation by ADPA probe based spectra analysis
MCF7 [22] = experiment: Induction of ROS generation in human MCF7 cells at 0.5 to 2 uM measured after 30 mins under dark condition by H2DCFDA probe-based fluorescence assay; assay type: cell-based; conditions: mcf7, 0.5 h; outline: as §4
MCF7 [23] = experiment: Induction of mitochondrial dysfunction in human MCF7 cells at 2 uM after 2 hrs in presence of UV irradiation by Mitotracker Orange CMTM-ROS staining-based confocal microscopic analysis; assay type: functional, cell-based
Outline: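 MCF7 cells (4x10⁵) were plated on glass slides for 24 h. They were then loaded with MitoTracker Orange CMTM-ROS (150 nM) for 45 min in phenol-red-free, serum-free medium, before 2 µM compound and UV photoactivation. Cells were fixed in 2% PFA 20 min or 2 h after UV and imaged confocally (ex 543 nm, em 560–620 nm). PMA (400 nM) served as ROS-inducer control.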

MCF7 [24] = experiment: Cell cycle arrest in human MCF7 cells assessed as accumulation of cells at G2/M phase at EC50 after 24 hrs under UV-irradiation by propidium iodide staining-based flow cytometric analysis (reference value: 26.3%); assay type: functional
MCF7 [25] = experiment: Cell cycle arrest in human MCF7 cells assessed as accumulation of cells at subG1 phase at EC50 after 24 hrs under UV-irradiation by propidium iodide staining-based flow cytometric analysis (reference value: 4.8%); assay type: functional
MCF7 [26] = experiment: Induction of lysosomal activation in human MCF7 cells at 2 uM after 2 hrs in presence of UV irradiation by Lysotracker Green DND 26 staining-based confocal microscopic analysis; assay type: functional, cell-based
Outline: (§5)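 MCF7 cells (4x10⁵) on glass slides were loaded with LysoTracker Green DND-26 (175 nM) for 45 min in phenol-red-free, serum-free medium, before 2 µM compound with or without UV activation. Cells were fixed in 2% PFA 20 min or 2 h after UV and imaged confocally (ex 488 nm, em 500–530 nm). Controls were untreated cells with and without irradiation, and cells given PMA (400 nM).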

MCF7 [27] = experiment: Induction of apoptosis in human MCF7 cells assessed as apoptotic cells at EC50 after 4 hrs in presence of photoirradiation by Annexin V-FITC/propidium iodide staining-based flow cytometric analysis relative to control; assay type: functional
MCF7 [28] = experiment: Cell cycle arrest in human MCF7 cells assessed as accumulation of cells at G0/G1 phase at EC50 after 24 hrs under UV-irradiation by propidium iodide staining-based flow cytometric analysis (reference value: 44.2%); assay type: functional
MCF7 [29] = experiment: Cell cycle arrest in human MCF7 cells assessed as accumulation of cells at S phase at EC50 after 24 hrs under UV-irradiation by propidium iodide staining-based flow cytometric analysis (reference value: 24.7%); assay type: functional
MCF7 [30] = experiment: Induction of lysosomal activation in human MCF7 cells at 2 uM after 2 hrs in absence of UV irradiation by Lysotracker Green DND 26 staining-based confocal microscopic analysis; assay type: cell-based; conditions: mcf7, 2 h; outline: as §5
MCF7 [31] = experiment: Induction of apoptosis in human MCF7 cells assessed as viable cells at EC50 after 4 hrs in presence of photoirradiation by Annexin V-FITC/propidium iodide staining-based flow cytometric analysis (reference value: 95%); assay type: functional
MCF7 [32] = experiment: Induction of ROS generation in human MCF7 cells at 2 uM measured after 30 mins under dark condition by H2DCFDA probe-based fluorescence assay; assay type: cell-based; conditions: mcf7, 0.5 h; outline: as §4
MCF7 [33] = experiment: Induction of apoptosis in human MCF7 cells assessed as necrotic cells at EC50 after 4 hrs in presence of photoirradiation by Annexin V-FITC/propidium iodide staining-based flow cytometric analysis relative to control; assay type: functional

Q: Which Activity (MCF7 [1]) does the source give for `CCCCCCCCCCCCCC(=O)O[C@@H]1[C@@H](C)[C@@]2(O)[C@@H](C=C(CO)C[C@]3(O)C(=O)C(C)=C[C@@H]23)[C@@H]2C(C)(C)[C@]12OC(C)=O` [PHORBOL MYRISTATE ACETATE] here?
A: Active

Q: What about the Activity (MCF7 [2]) of the same molecule?
A: 120%

Q: What about the Activity (MCF7 [3]) of the same molecule?
A: Active

Q: With `O=C(c1cc(Cc2ccccc2)cc(CN2CCCS2(=O)=O)c1)c1ncc2cccnc2c1O` as the molecule, how does the IC95 [4] read?
A: 0.39 µM

Q: For `COc1ccccc1-c1ccc2c(C)nc3oc(-c4cc(OC)c(OC)c(OC)c4)nc3c2n1`, which EC50 (MCF-10A) is on record?
A: 1.86 µM

Q: And the “Ratio CC50/EC50” value (HT-29 [5])?
A: >254

Q: What about the CC50 at 72 h [6] of the same molecule?
A: > 50 µM

Q: What about the CC50 at 72 h [7] of the same molecule?
A: > 50 µM

Q: And the “Ratio CC50/EC50” value (MCF7 [8])?
A: >14

Q: And the selectivity ratio [9]?
A: 0.527

Q: And the “Ratio CC50/EC50” value (A-375 [10])?
A: >65

Q: What about the solubility [11] of the same molecule?
A: Soluble

Q: And the EC50 (MCF7 [12])?
A: 3.53 µM

Q: And the CC50 at 72 h [13]?
A: > 50 µM

Q: What about the selectivity ratio [14] of the same molecule?
A: 2

Q: And the selectivity ratio [15]?
A: > 27

Q: And the EC50 (HT-29 [16])?
A: 0.197 µM

Q: What about the selectivity ratio [17] of the same molecule?
A: 9

Q: And the EC50 (A-375 [18])?
A: 0.764 µM

Q: What about the CC50 at 72 h [19] of the same molecule?
A: > 50 µM

Q: What does the source list for `COc1ccc(-n2nnc3c4nc(C)ccc4c(C)nc32)cc1`?
A: Activity (MCF7 [20]): inactive; Activity [21]: Active; EC50 (MCF-10A): > 50 µM; Activity (MCF7 [22]): Non-Toxic; Activity (MCF7 [23]): inactive; Activity (MCF7 [24]): 26.6%; Activity (MCF7 [25]): 4.5%; Activity (MCF7 [26]): inactive; Activity (MCF7 [27]): 4%; CC50 at 72 h [6]: > 50 µM; CC50 at 72 h [7]: > 50 µM; Activity (MCF7 [28]): 43.2%; Activity (MCF7 [29]): 25.7%; Activity (MCF7 [30]): Non-Toxic; solubility [11]: Soluble; Activity (MCF7 [31]): 90%; Activity (MCF7 [32]): Non-Toxic; EC50 (MCF7 [12]): > 50 µM; CC50 at 72 h [13]: > 50 µM; Activity (MCF7 [33]): 7%; EC50 (HT-29 [16]): > 50 µM; EC50 (A-375 [18]): > 50 µM; CC50 at 72 h [19]: > 50 µM
